Results as given in ChEMBL document CHEMBL2424622, “Development of amino-pyrimidine inhibitors of c-Jun N-terminal kinase (JNK): kinase profiling guided optimization of a 1,2,3-benzotriazole lead” (Bioorg Med Chem Lett, 2013).

What was measured:
[1] = test system: Phosphatidylinositol 4,5-bisphosphate 3-kinase catalytic subunit alpha isoform (Homo sapiens), P42336 [E545K]; test: Competitive binding affinity to PIK3CA E545K mutant (unknown origin) at 10 uM in presence of ATP relative to control
[2] = biological target: Ribosomal protein S6 kinase alpha-1 (Homo sapiens, UniProt Q15418); test: Competitive binding affinity to RPS6KA1 kinase domain 1 (unknown origin) at 10 uM in presence of ATP relative to control
[3] = biological target: Cyclin-dependent kinase 3 (Homo sapiens) (UniProt Q00526); test: Competitive binding affinity to CDK3 (unknown origin) at 10 uM in presence of ATP relative to control
[4] = biological target: Serine/threonine-protein kinase PLK3 (Homo sapiens) (UniProt Q9H4B4); test: Competitive binding affinity to PLK3 (unknown origin) at 10 uM in presence of ATP relative to control
[5] = test system: Mast/stem cell growth factor receptor Kit (Homo sapiens), P10721 [V559D,T670I]; test: Competitive binding affinity to KIT V559D/T670I double mutant (unknown origin) at 10 uM in presence of ATP relative to control
[6] = biological target: T1, Receptor-interacting serine/threonine-protein kinase 1 (Homo sapiens) (UniProt Q13546); test: Competitive binding affinity to RIPK1 (unknown origin) at 10 uM in presence of ATP relative to control
T1 sequence (whole entry): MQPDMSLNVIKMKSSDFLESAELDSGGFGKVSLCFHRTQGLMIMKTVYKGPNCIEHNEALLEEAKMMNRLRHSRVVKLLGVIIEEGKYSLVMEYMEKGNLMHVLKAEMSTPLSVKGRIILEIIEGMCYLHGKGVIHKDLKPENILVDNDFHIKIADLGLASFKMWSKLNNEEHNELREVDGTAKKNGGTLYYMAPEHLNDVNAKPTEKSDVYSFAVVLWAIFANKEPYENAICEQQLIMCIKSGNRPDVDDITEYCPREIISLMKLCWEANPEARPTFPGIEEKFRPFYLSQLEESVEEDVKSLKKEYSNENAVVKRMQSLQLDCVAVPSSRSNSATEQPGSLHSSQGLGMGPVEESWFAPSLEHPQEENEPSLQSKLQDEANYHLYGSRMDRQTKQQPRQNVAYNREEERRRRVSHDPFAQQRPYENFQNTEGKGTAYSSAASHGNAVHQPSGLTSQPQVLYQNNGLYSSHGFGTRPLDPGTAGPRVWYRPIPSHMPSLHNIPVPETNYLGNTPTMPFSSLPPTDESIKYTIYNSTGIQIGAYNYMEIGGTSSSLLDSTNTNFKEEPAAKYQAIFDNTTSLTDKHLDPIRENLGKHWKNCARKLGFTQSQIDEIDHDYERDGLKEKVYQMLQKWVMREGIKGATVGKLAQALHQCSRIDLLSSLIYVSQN

[7] = biological target: Mitogen-activated protein kinase kinase kinase 12 (DLK) (Homo sapiens) (UniProt Q12852); test: Competitive binding affinity to DLK (unknown origin) at 10 uM in presence of ATP relative to control
[8] = biological target: Mitogen-activated protein kinase 4 (Homo sapiens, UniProt P31152); test: Competitive binding affinity to ERK4 (unknown origin) at 10 uM in presence of ATP relative to control
[9] = biological target: T2, NUAK family SNF1-like kinase 2 (Homo sapiens) (UniProt Q9H093); test: Competitive binding affinity to SNARK (unknown origin) at 10 uM in presence of ATP relative to control
T2 sequence (whole entry): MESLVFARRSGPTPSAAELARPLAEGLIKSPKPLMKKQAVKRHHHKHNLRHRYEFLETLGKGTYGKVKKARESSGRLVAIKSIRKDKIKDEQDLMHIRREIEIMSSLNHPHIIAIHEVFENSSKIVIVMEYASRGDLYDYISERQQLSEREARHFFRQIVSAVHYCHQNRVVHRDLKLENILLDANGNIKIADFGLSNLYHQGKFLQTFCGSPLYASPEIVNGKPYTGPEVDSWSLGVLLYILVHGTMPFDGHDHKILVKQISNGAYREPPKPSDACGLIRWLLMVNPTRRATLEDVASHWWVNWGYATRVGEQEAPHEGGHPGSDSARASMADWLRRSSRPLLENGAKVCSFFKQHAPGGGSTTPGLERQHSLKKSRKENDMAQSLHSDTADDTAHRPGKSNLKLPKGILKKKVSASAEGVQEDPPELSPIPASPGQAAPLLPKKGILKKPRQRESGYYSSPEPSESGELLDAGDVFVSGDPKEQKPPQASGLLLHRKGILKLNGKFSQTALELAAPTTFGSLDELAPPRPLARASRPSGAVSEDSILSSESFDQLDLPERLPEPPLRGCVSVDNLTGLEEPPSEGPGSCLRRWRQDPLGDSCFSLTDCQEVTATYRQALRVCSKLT

[10] = biological target: cAMP-dependent protein kinase catalytic subunit beta (Homo sapiens) (UniProt P22694); test: Competitive binding affinity to PKAC-beta (unknown origin) at 10 uM in presence of ATP relative to control
Procedure, shortened: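 In vitro ATP-site competition binding assay across a diverse panel of 128 kinases, with compound tested at a single concentration. Kinase selectivity scores (S15) were calculated from the panel profiles.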

[11] = biological target: T3, Serine/threonine-protein kinase DCLK1 (Homo sapiens) (UniProt O15075); test: Competitive binding affinity to DCAMKL1 (unknown origin) at 10 uM in presence of ATP relative to control
T3 sequence (whole entry): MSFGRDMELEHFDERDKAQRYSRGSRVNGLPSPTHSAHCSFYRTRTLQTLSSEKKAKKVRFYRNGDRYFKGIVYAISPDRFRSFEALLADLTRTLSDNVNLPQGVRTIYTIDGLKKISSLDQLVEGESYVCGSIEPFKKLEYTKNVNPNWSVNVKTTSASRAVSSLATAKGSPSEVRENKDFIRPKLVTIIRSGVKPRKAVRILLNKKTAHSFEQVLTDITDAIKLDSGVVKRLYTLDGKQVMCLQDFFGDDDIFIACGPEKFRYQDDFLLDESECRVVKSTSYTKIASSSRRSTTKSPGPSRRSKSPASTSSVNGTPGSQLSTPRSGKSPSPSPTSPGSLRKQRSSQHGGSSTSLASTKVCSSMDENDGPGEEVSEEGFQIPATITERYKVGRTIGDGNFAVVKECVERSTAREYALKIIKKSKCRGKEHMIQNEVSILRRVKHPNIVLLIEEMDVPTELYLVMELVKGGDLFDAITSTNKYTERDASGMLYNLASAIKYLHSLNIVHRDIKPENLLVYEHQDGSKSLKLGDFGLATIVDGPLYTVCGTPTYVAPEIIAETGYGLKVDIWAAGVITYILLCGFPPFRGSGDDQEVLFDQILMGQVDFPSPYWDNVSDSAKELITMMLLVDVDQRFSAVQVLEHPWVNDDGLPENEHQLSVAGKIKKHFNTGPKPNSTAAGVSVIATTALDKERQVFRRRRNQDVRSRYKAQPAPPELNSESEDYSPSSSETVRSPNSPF

Sequence of Ribosomal protein S6 kinase alpha-1 (Q15418 whole entry, the tested form may be a part): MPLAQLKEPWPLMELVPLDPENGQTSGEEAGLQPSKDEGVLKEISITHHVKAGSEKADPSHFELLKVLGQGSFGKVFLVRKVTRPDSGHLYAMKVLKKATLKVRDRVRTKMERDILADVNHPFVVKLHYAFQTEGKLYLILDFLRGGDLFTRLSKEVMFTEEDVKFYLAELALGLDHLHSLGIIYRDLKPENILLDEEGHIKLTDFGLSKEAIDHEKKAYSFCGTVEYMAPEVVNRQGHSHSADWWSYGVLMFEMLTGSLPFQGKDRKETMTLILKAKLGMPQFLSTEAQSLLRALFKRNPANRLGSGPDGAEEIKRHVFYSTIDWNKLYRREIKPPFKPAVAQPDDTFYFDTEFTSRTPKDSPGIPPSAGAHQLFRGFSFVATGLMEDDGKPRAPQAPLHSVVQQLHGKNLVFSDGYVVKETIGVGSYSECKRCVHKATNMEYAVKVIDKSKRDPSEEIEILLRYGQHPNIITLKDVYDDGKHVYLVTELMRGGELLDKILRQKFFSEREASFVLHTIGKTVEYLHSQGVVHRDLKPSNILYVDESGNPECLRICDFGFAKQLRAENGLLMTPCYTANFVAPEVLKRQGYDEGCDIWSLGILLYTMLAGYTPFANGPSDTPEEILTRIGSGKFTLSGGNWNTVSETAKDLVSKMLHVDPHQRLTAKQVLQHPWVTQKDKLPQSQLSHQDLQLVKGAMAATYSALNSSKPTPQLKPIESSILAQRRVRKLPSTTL
Sequence of Phosphatidylinositol 4,5-bisphosphate 3-kinase catalytic subunit alpha isoform (Homo sapiens), P42336 [E545K] (P42336 whole entry E545K, the tested form may be a part, canonical isoform): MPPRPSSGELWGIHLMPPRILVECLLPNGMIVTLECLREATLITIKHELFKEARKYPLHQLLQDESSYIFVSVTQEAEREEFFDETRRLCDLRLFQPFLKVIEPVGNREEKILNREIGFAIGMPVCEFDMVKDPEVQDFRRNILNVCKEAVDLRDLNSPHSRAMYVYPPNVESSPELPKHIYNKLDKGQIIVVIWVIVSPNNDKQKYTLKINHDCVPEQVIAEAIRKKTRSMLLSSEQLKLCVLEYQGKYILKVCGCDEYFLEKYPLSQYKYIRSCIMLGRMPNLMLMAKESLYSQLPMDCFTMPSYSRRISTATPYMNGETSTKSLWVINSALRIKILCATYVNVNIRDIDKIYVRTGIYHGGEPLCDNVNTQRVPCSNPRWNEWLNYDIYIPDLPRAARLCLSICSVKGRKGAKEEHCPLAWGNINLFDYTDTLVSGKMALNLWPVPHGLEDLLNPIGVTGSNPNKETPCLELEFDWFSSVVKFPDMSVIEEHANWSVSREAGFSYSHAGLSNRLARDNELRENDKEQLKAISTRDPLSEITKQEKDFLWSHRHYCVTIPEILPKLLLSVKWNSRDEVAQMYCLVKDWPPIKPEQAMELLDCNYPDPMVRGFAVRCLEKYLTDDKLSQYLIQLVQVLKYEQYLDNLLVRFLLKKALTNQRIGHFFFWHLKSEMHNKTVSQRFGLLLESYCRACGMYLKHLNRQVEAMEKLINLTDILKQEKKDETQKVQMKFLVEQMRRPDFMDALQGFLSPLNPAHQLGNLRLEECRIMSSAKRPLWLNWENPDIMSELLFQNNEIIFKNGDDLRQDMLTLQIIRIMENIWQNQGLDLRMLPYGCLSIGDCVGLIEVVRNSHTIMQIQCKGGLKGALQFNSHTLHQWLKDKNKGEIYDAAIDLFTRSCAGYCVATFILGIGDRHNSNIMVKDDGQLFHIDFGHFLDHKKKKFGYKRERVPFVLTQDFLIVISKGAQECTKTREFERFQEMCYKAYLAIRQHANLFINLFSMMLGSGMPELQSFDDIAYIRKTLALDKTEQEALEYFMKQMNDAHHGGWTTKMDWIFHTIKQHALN
Sequence of Cyclin-dependent kinase 3 (Homo sapiens) (Q00526 whole entry, looked up): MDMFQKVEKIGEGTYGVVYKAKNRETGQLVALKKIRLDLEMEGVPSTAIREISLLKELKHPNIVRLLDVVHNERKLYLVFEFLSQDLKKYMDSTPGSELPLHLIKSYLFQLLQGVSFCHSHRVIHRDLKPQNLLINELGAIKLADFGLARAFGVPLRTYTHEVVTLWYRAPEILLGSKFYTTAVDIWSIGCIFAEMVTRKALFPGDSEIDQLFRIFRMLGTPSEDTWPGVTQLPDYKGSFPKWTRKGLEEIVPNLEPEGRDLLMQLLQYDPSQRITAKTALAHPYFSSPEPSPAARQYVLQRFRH
Sequence of Mast/stem cell growth factor receptor Kit (Homo sapiens), P10721 [V559D,T670I] (P10721 whole entry V559D/T670I): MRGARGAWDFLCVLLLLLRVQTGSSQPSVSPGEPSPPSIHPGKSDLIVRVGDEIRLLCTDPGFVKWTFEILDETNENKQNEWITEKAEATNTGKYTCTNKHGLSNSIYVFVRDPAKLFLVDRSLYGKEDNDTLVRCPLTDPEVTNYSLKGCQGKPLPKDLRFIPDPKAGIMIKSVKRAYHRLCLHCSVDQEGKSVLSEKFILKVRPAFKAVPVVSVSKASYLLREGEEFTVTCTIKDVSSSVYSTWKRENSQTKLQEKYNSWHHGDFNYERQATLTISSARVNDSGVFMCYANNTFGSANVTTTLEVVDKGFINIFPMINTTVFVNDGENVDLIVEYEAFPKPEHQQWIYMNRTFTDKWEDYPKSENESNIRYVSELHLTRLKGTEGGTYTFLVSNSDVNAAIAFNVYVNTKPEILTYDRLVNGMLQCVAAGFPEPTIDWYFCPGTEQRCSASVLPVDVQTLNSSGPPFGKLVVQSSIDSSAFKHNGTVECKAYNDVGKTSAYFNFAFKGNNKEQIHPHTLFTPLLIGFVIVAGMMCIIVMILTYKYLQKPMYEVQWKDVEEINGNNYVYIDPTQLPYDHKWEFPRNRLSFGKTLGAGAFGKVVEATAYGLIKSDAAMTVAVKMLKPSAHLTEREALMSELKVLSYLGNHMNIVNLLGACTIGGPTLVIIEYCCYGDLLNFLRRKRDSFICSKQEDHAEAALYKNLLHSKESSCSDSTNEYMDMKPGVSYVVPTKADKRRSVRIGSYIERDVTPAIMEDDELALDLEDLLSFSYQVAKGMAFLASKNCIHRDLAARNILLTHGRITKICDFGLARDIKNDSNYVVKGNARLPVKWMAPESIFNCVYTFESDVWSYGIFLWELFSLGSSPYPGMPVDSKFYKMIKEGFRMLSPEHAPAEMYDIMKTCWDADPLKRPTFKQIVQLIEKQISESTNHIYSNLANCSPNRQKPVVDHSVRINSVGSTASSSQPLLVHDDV
Sequence of Mitogen-activated protein kinase 4 (P31152 whole entry): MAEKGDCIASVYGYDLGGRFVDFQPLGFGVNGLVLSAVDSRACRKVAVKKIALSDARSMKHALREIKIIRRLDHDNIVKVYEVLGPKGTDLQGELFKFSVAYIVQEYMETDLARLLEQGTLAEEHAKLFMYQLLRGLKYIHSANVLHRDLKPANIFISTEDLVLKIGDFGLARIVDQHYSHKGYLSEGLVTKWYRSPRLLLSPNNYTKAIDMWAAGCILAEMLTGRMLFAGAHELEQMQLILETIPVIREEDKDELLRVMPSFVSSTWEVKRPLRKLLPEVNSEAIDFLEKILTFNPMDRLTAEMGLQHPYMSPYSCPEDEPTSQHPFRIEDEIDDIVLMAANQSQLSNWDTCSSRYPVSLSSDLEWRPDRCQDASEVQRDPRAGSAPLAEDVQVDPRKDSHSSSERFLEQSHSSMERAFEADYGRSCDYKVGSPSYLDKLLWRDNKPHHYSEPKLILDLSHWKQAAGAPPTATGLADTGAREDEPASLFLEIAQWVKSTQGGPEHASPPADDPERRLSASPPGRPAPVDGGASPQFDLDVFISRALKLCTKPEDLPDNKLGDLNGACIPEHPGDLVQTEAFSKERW
Sequence of Mitogen-activated protein kinase kinase kinase 12 (DLK) (Homo sapiens) (Q12852 whole entry, looked up): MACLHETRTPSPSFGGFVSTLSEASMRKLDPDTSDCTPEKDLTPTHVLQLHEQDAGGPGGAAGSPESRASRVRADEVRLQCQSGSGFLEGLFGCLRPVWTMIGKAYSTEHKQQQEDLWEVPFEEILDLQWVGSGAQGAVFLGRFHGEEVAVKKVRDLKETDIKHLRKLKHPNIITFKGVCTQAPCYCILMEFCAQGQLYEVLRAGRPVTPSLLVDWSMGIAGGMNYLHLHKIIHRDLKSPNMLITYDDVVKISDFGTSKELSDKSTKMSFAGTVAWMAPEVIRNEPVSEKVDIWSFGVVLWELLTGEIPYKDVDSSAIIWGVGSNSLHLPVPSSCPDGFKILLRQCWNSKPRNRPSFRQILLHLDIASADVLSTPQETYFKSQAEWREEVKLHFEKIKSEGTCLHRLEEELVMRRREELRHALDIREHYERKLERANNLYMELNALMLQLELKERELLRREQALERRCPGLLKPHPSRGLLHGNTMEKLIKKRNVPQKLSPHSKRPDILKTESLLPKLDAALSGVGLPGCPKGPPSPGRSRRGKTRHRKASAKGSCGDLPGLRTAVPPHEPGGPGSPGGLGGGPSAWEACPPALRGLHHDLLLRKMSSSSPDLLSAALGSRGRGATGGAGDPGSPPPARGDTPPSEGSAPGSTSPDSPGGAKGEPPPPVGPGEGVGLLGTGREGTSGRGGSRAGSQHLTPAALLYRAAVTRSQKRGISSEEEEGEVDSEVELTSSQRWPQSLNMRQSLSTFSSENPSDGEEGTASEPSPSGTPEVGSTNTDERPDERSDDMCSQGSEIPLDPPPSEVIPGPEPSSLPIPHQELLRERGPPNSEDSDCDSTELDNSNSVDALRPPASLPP

inhibition [1]	inhibition [2]	inhibition [3]	inhibition [4]	inhibition [5]	inhibition [6]	inhibition [7]	inhibition [8]	inhibition [9]	inhibition [10]	inhibition [11]	SMILES
82%	91%	< 50%	< 50%	80%	< 50%	< 50%	99%	78%	< 50%	< 50%	O[C@H]1CC[C@H](Nc2nccc(-n3ncc4ccccc43)n2)CC1
< 50%	66%	< 50%	< 50%	< 50%	< 50%	< 50%	63%	< 50%	< 50%	< 50%	O[C@H]1CC[C@H](Nc2nccc(-n3ccc4ccccc43)n2)CC1
–	–	–	< 50%	96%	–	–	–	–	< 50%	–	O[C@H]1CC[C@H](Nc2nccc(-c3n[nH]c4ccccc34)n2)CC1
88%	100%	75%	68%	74%	< 50%	< 50%	100%	94%	< 50%	66%	O[C@H]1CC[C@H](Nc2nccc(-n3nnc4ccccc43)n2)CC1
–	> 85%	–	–	–	–	–	> 85%	> 85%	–	–	CS(=O)(=O)CCCOc1cccc2c1ccn2-c1ccnc(N[C@H]2CC[C@H](C(=O)N3CCC(O)CC3)CC2)n1
